ChEMBL document CHEMBL1150374, “Synthesis and anticonvulsant activity of aromatic tetramethylcyclopropanecarboxamide derivatives” (Bioorg Med Chem, 2008)
The source made the active and inactive calls. The calls are words filed in the database; no cut-off is given here.

Tests used:
Mus musculus [1] = species: Mus musculus; assay: Anticonvulsant activity against maximal electroshock-induced seizures in mouse model; type: functional
In short: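 Compounds given ip to mice at 100 or 300 mg/kg, dosed at 0.01 mL per gram body weight. Maximal electroshock seizures were tested at 0.5, 2 and 4 h after dosing. Activity is reported as animals protected over animals tested, with neurotoxicity scored alongside.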

Mus musculus [2] = assay: Anticonvulsant activity against scMet-induced seizures in mouse model at 300 mg/kg, ip after 4 hrs; type: functional, organism-based; set-up: dose 300 mg/kg
In short: (§1)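 Mice dosed intraperitoneally at 300 mg/kg, in a dosing volume of 0.01 mL per gram body weight. Seizure protection was scored at the stated time after dosing. Activity is expressed as the number of animals protected over the number tested.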

Mus musculus [3] = assay: Anticonvulsant activity against maximal electroshock-induced seizures in mouse model at 300 mg/kg, ip after 0.5 hrs; type: functional, organism-based; set-up: dose 300 mg/kg; in short: as §1
Mus musculus [4] = assay: Anticonvulsant activity against maximal electroshock-induced seizures in mouse model at 300 mg/kg, ip after 4 hrs; type: functional, organism-based; set-up: dose 300 mg/kg; in short: as §1
Mus musculus [5] = assay: Anticonvulsant activity against scMet-induced seizures in mouse model at 300 mg/kg, ip after 0.5 hrs; type: functional, organism-based; set-up: dose 300 mg/kg; in short: as §1
Rattus norvegicus [6] = assay: Anticonvulsant activity against scMet-induced seizures in orally dosed rat model; type: functional; settings: po
In short: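 Rats dosed orally in a volume of 0.04 mL per 10 g body weight. ED50 was determined with 95% confidence intervals by probit analysis.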

Rattus norvegicus [7] = species: Rattus norvegicus; assay: Protective index, ratio of TD50 for rat by rotarod test to ED50 for rat by MES test; type: functional
In short: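 PI was calculated as TD50/ED50 from oral dosing in rats. Both values were derived by probit analysis.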

Rattus norvegicus [8] = assay: Anticonvulsant activity against maximal electroshock-induced seizures in orally dosed rat model; type: functional; settings: po
[9] = Toxicity in orally dosed rat by rotarod test; type: organism-based; settings: in vivo, po
In short: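 Rats dosed orally in a volume of 0.04 mL per 10 g body weight. Dose was varied until four points were established between the level causing no minimal motor impairment in any animal and the level at which all animals were impaired. TD50 was derived with 95% confidence intervals by probit analysis.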

Mus musculus [10] = assay: Anticonvulsant activity against maximal electroshock-induced seizures in mouse model at 300 mg/kg, ip after 2 hrs; type: functional, organism-based; set-up: dose 300 mg/kg; in short: as §1
Mus musculus [11] = assay: Anticonvulsant activity against scMet-induced seizures in mouse model at 100 mg/kg; type: functional

SMILES	Activity (Mus musculus [2])	Activity (Mus musculus [3])	Activity (Mus musculus [4])	Activity (Mus musculus [5])	further results
CCCC(CCC)C(=O)NCc1ccc(S(N)(=O)=O)cc1					ED50 (Mus musculus [1]): 16 mg/kg
Cc1cccc(C)c1OCC(C)NC(=O)C1C(C)(C)C1(C)C (stereo unspecified)	inactive	inactive	inactive	inactive	
CC(NC(=O)C1C(C)(C)C1(C)C)c1ccccc1 (stereo unspecified)	inactive	inactive	inactive	inactive	
CC1(C)C(C(=O)NCc2ccc(F)cc2)C1(C)C	inactive	inactive	inactive	inactive	
CC1(C)C(C(=O)NCc2ccccc2)C1(C)C	inactive	Active	inactive	Active	
CC1(C)C(C(=O)Nc2ccccc2)C1(C)C	inactive	inactive	inactive	inactive	
CC(=O)c1ccc(NC(=O)C2C(C)(C)C2(C)C)cc1	inactive	inactive	Active	inactive	
CC1(C)C(C(=O)NCc2ccc(S(N)(=O)=O)cc2)C1(C)C	inactive	inactive		inactive	
CONC(=O)C1C(C)(C)C1(C)C					ED50 (Rattus norvegicus [6]): 35 mg/kg; PI (Rattus norvegicus [7]): 10
CC1(C)C(C(=O)NCc2ccccc2Cl)C1(C)C	inactive	inactive	inactive	inactive	
CCCC(CCC)C(=O)O [VALPROIC ACID]					ED50 (Rattus norvegicus [6]): 646 mg/kg
CC1(C)C(C(=O)NCCc2ccccc2)C1(C)C	inactive	inactive	inactive	Active	
CC(C(O)c1ccccc1)N(C)C(=O)C1C(C)(C)C1(C)C (stereo unspecified)	inactive	inactive	inactive	inactive	
NS(=O)(=O)Cc1noc2ccccc12 [ZONISAMIDE]					ED50 (Rattus norvegicus [6]): > 300 mg/kg; ED50 (Rattus norvegicus [8]): 21 mg/kg; TD50 [9]: 192 mg/kg
CC1(C)C(C(=O)NC(=O)Nc2ccccc2)C1(C)C	inactive	inactive	inactive	inactive	
CC1(C)C(C(=O)Nc2ccc(S(N)(=O)=O)cc2)C1(C)C	inactive	inactive		inactive	ED50 (Rattus norvegicus [6]): > 100 mg/kg; ED50 (Rattus norvegicus [8]): 26 mg/kg; Activity (Mus musculus [10]): Active; TD50 [9]: > 500 mg/kg
CCCC(CCC)C(=O)NCc1ccccc1 [VALPROYLBENZYLAMIDE]					Activity (Mus musculus [11]): 50%
CC1(C)C(C(=O)NC(N)=O)C1(C)C [2,2,3,3-TETRAMETHYLCYCLOPROPANECARBONYLUREA]					ED50 (Rattus norvegicus [8]): 29 mg/kg
CC1(C)C(C(=O)Nc2cc(Cl)c(S(N)(=O)=O)cc2S(N)(=O)=O)C1(C)C	inactive	inactive	inactive	inactive	
Cc1cccc(C)c1OCC(C)N (stereo unspecified) [MEXILETINE]					ED50 (Mus musculus [1]): 10 mg/kg
CC1(C)C(C(=O)NCCc2c[nH]c3ccccc23)C1(C)C	inactive	inactive	inactive	inactive	
CC(CNC(=O)C1C(C)(C)C1(C)C)c1ccccc1 (stereo unspecified)	inactive	inactive	inactive	inactive	
CC1(C)C(C(=O)NCCCc2ccccc2)C1(C)C	inactive	inactive	inactive	inactive	
